pIC50: −log10 of the molar value.
Experiments:
[1] = Half life in mouse serum by HPLC analysis; format: ADME, cell-free
In short: (§1)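 Radioiodinated guanidines were incubated in mouse, human or pig serum and analyzed by radio-HPLC on a C18 column at 0.8 mL/min. The gradient was 0–95% CH3CN over 50 min, then 95% for 20 min. Intact compound was fitted to monoexponential degradation to give half-life. Values are average ± std err.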

[2] = Drug level in tumor of NCR nu/nu mouse xenografted with human BE(2)-C cells at 0.33 +/- 0.05 MBq administered intratumorally after 24 hrs by gamma counting method; format: ADME, tissue-based, Neoplasm; settings: in vivo, other
In short: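 Athymic Ncr nu/nu female and male mice bearing subcutaneous BE(2)-C xenografts received intratumor injections of the 125I agent. Tissues, tumor and blood were collected at 24 h and counted for radioactivity, expressed as %ID/g. Tumor-to-blood ratios were derived.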

[3] = Toxicity in NCR nu/nu mouse xenografted with human BE(2)-C cells assessed as effect on hemoglobin level at 8.41 +/- 0.32 mBq measured up to 166 hrs
In short: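 Athymic Ncr nu/nu female and male mice bearing subcutaneous BE(2)-C xenografts were randomized by lottery to untreated control or a single intratumor injection of 125I-guanidine (8.4 ± 0.3 MBq/mouse). Blood hemoglobin was measured in both groups and compared with the normal adult mouse range. Treated mice were terminated 14 days after injection.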

[4] = Stability in EMEM medium assessed as intact compound level incubated for 24 hrs by HPLC analysis; format: physicochemical; settings: read-out: Stability
In short: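 The compound was incubated 24 h in cell culture medium without cells or with SK-N-SH cells. Intact compound and 125IUdR catabolite were quantified by radio-HPLC on a C18 column at 0.8 mL/min, with a 0–95% CH3CN gradient over 50 min and 95% for 20 min.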

SK-N-SH [5] = test: Antiproliferative activity against human SK-N-SH cells assessed as intracellular concentration of 125I required to show 63% inhibition after 24 hrs; format: cell-based
In short: (§2)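 D37 (63% kill) was estimated for SK-N-SH cells treated 24 h with IDG. It is expressed as extracellular (kBq/mL) or intracellular (mBq/cell) 125I. Survival was assessed by trypan blue and clonogenic assays. Values are average (std error).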

[6] = Drug level in human SK-N-SH cells DNA at 40 +/- 0.5 kBq/mL after 1 hr and followed by compound washout with non-radioactive medium/PBS and measured immediately by gamma counting method relative to control; format: ADME, cell-based
In short: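 SK-N-SH cells were exposed 1 h to 125I compound (≈39–40 kBq/mL), then washed with nonradioactive medium and PBS. Cells were processed immediately (1 h) or re-incubated in fresh medium for 23 h (24 h). Cytoplasmic, nuclear and DNA fractions were gamma-counted.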

[7] = Stability in human serum assessed as intact compound level after 5 mins by HPLC analysis; format: ADME, cell-free; settings: read-out: Stability; in short: as §1
[8] = molecular target: T1, Sodium-dependent noradrenaline transporter (Homo sapiens, UniProt P23975); test: Substrate activity at NET in human SK-N-SH cells assessed as inhibition of drug uptake by measuring MIBG IC50 incubated for 1 hr in presence of nonradioactive MIBG at 4 degC by filtration based gamma counting method; format: cell-based
In short: (§3)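 This was a cell-suspension competition assay. SK-N-SH cells in suspension were incubated with 125I-guanidine and graded nonradioactive MIBG, and uptake was read by filtration and γ-counting. Runs were done at 37 °C, or at 4 °C after cooling the cells on ice. The MIBG IC50 was estimated from the inhibition curves.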

SK-N-SH [9] = test: Antiproliferative activity against human SK-N-SH cells assessed as cell viability at 180 kBa/ml after 24 hrs by trypan blue assay relative to control; format: functional
In short: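 Cell survival was scored by trypan blue exclusion 24 h after exposing SK-N-SH cells to radioiodinated guanidine at varied extracellular concentrations. Values are average (n ≥ 3) ± SD.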

[10] = molecular target: T1, Sodium-dependent noradrenaline transporter; test: Substrate activity at NET in human BE(2)-C cells assessed as inhibition of drug uptake by measuring MIBG IC50 incubated for 1 hr in presence of nonradioactive MIBG by gamma counting method; format: cell-based
[11] = Drug level in tumor of NCR nu/nu mouse xenografted with human BE(2)-C cells at 0.83 +/- 0.09 MBq administered intratumorally pretreated with 9 umol of BNPP after 24 hrs by gamma counting analysis; format: ADME, tissue-based, Neoplasm; settings: in vivo, other
In short: (§4)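 BE(2)-C xenograft-bearing nude mice were pre-injected with the carboxylesterase inhibitor bis-para-nitrophenylphosphate (9 or 18 μmol). They then received intratumor IDG. Tumor %ID/g was determined at 24 h.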

SK-N-SH [12] = test: Anticlonogenic activity against human SK-N-SH cells assessed as number of colonies at 40 +/- 0.5 kBq/mL kBq/mL after 1 hr by crystal violet staining based assay; format: functional
In short: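 SK-N-SH cells exposed for 1 h to 125I-MIBG (39.3 ± 0.3 kBq/mL extracellular) or IDG (40 ± 0.5 kBq/mL). For the 1 h group, cells were washed with nonradioactive medium and PBS, harvested with trypsin and replated for the clonogenic assay. For the 24 h group, cells were washed, given fresh nonradioactive medium and incubated a further 23 h before plating. Colonies were counted.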

SK-N-SH [13] = test: Antiproliferative activity against human SK-N-SH cells assessed as extracellular concentration of 125I required to show 63% inhibition after 24 hrs; format: cell-based; in short: as §2
BE(2)-C [14] = test: Antitumor activity against human BE(2)-C cells xenografted with NCR nu/nu mouse assessed as tumor volume at 8.4 +/- 0.3 mBq administered intratumorally after 14 days (reference value: […]); format: functional
In short: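 Athymic Ncr nu/nu female and male mice bearing subcutaneous BE(2)-C xenografts were randomized by lottery into untreated control and treatment groups. Treatment was a single intratumor injection of 8.4 ± 0.3 MBq/mouse. Tumor volumes were followed to day 7 (controls) or day 14. Doubling times were calculated from day 0 to 7 and day 0 to 14. Values are average ± std err.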

[15] = molecular target: T1, Sodium-dependent noradrenaline transporter; test: Substrate activity at NET in human SK-N-SH cells assessed as inhibition of drug uptake by measuring MIBG IC50 incubated for 1 hr in presence of nonradioactive MIBG at 37 degC by filtration based gamma counting method; format: cell-based; in short: as §3
[16] = Drug level in tumor of NCR nu/nu mouse xenografted with human BE(2)-C cells at 0.83 +/- 0.09 MBq administered intratumorally pretreated with 18 umol of BNPP after 24 hrs by gamma counting analysis; format: ADME, tissue-based, Neoplasm; settings: in vivo, other; in short: as §4
[17] = Half life in EMEM medium by HPLC analysis; format: physicochemical
[18] = Partition coefficient, logP of compound; format: physicochemical; settings: octanol/water
BE(2)-C [19] = test: Antiproliferative activity against human BE(2)-C cells assessed as extracellular concentration of 125I required to show 63% inhibition after 1 hr; format: cell-based
In short: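 BE(2)-C cells were treated for 1 h with several IDG concentrations, washed extensively, harvested with trypsin and replated for clonogenic assay. Cellular 125I uptake was measured per cell. D37 (63% kill) was estimated from survival versus extracellular concentration or intracellular content (mBq/cell). Values are average (std error).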

T1 sequence (P23975 whole entry): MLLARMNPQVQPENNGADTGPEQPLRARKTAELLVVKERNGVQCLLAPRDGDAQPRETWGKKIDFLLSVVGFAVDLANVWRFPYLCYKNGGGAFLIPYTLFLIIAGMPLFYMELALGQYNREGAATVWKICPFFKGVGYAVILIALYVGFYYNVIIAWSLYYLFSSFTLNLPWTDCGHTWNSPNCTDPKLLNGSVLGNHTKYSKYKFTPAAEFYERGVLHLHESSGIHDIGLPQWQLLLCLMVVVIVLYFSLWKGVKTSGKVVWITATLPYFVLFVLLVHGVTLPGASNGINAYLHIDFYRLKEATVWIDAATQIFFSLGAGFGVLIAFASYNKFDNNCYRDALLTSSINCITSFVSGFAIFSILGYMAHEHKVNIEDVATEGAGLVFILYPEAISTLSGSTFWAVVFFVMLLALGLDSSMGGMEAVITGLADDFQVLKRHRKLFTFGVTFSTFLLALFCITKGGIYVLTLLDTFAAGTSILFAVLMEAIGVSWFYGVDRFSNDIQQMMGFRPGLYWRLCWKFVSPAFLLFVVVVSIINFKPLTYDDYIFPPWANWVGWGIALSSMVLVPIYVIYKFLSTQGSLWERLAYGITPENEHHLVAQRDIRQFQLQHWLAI

- half-life [1]: 3.54 min
- Drug uptake [2]: 3.93 % ID/g
- remaining at 24 h [4]: 86%
- Drug uptake [6]: 70 to 80%
- remaining at 5 min [7]: 93%
- pIC50 [8]: 4.66
- pIC50 [10]: 5.09
- Drug uptake [11]: 1.63 % ID/g
- pIC50 [15]: 4.45
- Drug uptake [16]: 1.66 % ID/g
- half-life [17]: 110 h
- logP [18]: -0.2
SMILES: N=C(N)NCCCCCC(=O)O[C@H]1C[C@H](n2cc([125I])c(=O)[nH]c2=O)O[C@@H]1CO
- Activity [3]: Non-Toxic
- Activity (SK-N-SH [5]): 1.2 mBq
- Activity (SK-N-SH [9]): 60%
- Activity (SK-N-SH [12]): 163
- Activity (SK-N-SH [13]): 15.6 kBq/ml
- Activity (BE(2)-C [14]): 2.55 cm3
- Activity (BE(2)-C [19]): 398 kBq/ml

Reference: ChEMBL document CHEMBL4402514, “Norepinephrine-Transporter-Targeted and DNA-Co-Targeted Theranostic Guanidines” (J Med Chem, 2020)
